Consider one sequence from paper PMC6035748 (Journal of biomedical materials research. Part A, 2018).

The target of one data set is integrin αvβ3 (Homo sapiens, UniProt P05106+P06756). The data set is described as follows: Bio-layer interferometry. The data set is classed as binding. The gist of the method:
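Biotinylated test peptide, 25 μM stock in 5% DMSO/95% water, diluted 100-fold in 0.05% Tween 20 in 1X PBS. The peptide was loaded onto streptavidin biosensors for 300 s, with 60 s buffer-only steps on either side. Association ran 600 s against human recombinant integrin αvβ3 at 10–300 nM in the same buffer. kon and koff were fitted to a single-binding-site association model.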
Background: Biolayer interferometry detects binding as a change in optical thickness at a sensor tip.

The test system of another data set is MDA-MB-231 tumors. The data set is described as follows: Biodistribution in orthotopic MDA-MB-231 xenograft mouse model. The format is in vivo. The conditions noted are these: AXT050-IRD800 intravenous, organs harvested 24 h post injection.

Ends that are not written are not given here.

Sequence of integrin αvβ3 (P06756 31-992 limits assumed): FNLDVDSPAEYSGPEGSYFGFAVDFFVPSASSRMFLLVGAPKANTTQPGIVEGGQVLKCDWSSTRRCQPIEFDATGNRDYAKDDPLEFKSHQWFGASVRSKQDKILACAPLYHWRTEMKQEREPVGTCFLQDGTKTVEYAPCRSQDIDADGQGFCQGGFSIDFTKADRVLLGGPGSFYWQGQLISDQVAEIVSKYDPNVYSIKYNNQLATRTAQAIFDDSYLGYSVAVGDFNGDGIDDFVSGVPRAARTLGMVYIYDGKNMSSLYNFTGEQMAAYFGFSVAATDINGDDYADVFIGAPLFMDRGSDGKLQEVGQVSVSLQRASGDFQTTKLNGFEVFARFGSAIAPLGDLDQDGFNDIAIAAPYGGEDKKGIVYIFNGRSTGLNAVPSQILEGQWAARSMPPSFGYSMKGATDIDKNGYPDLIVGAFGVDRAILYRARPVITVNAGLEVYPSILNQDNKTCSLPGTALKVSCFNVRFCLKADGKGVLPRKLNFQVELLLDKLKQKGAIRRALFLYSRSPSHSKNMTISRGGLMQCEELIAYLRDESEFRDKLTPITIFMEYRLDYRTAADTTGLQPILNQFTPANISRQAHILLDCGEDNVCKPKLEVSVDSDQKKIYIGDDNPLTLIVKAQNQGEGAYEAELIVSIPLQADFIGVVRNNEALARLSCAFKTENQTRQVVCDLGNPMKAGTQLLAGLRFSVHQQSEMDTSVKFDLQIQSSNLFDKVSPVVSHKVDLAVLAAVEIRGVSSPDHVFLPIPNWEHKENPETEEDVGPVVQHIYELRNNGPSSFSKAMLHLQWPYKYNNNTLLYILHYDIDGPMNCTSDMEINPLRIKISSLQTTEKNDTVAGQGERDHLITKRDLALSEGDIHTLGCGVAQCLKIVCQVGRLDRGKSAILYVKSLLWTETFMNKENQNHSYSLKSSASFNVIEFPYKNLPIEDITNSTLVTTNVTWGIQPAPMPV
Sequence of integrin αvβ3 (P05106 27-718 limits assumed): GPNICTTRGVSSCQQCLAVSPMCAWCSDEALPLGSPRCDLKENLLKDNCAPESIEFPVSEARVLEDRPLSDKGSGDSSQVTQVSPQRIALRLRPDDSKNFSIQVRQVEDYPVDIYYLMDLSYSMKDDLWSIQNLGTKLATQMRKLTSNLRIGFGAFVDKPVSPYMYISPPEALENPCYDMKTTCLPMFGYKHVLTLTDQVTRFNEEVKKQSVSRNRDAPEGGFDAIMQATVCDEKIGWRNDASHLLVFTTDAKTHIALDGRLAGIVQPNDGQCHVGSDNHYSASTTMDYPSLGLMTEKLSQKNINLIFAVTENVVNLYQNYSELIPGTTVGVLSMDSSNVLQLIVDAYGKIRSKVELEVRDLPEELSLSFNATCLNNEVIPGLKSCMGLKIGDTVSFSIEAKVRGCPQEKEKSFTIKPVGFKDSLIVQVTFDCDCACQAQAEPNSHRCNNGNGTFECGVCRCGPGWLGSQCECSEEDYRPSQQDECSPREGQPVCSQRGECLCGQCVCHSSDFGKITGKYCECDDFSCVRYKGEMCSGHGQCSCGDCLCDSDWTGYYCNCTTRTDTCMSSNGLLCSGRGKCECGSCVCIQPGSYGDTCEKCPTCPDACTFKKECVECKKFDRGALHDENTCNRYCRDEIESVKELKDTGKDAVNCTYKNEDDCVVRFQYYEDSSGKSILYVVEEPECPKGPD

Broadly, the koff is the rate constant with which the complex falls apart. The low end stands for a long-lived complex, the high end for a short-lived complex. Take LRRFSTAPFAFIDINDVINF [AXT050]: at integrin αvβ3, the koff came to 0.0032 s⁻¹. Further, the “organ with highest detection / main route of clearance” value with MDA-MB-231 tumors is reported as “highest level of its detection in the kidneys”.
